Experimental data taken from paper PMC9260854 (Biochemistry, 2022).
Substitutions are numbered along the chain they refer to.

What was measured:
[1] = target: T1, SULT2B1b S347D spin-labeled at residue 21 (Homo sapiens, UniProt O00204, C225S/C278S/C81S/S21C/S347D); assay: Initial-rate parameters, spin-labeled mutant 21; type: biochemical
T1 sequence (O00204 1-365 S21C/C81S/C225S/C278S/S347D): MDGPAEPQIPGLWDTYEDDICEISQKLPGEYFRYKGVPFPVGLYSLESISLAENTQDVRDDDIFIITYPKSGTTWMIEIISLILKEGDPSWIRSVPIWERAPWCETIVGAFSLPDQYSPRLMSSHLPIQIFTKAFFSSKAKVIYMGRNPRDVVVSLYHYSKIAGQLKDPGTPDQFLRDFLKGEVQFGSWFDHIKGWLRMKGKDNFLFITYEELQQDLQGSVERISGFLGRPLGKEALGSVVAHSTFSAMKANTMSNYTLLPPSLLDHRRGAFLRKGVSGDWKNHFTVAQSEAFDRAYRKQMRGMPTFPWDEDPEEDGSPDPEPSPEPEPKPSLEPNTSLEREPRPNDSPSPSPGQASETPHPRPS

SULT2B1b, S347D, W13A = target: T2, SULT2B1b, S347D, W13A (Homo sapiens, UniProt O00204, S347D/W13A); assay: Initial-rate parameters, direct-contact mutant W13A
T2 sequence (O00204 1-365 W13A/S347D): T1 sequence (O00204 1-365 S21C/C81S/C225S/C278S/S347D) with W13A, C21S, S81C, S225C, S278C

SULT2B1b, S347D, Y257A = target: T3, SULT2B1b, S347D, Y257A (Homo sapiens, UniProt O00204, S347D/Y257A); assay: Initial-rate parameters, direct-contact mutant Y257A
T3 sequence (O00204 1-365 Y257A/S347D): T1 sequence (O00204 1-365 S21C/C81S/C225S/C278S/S347D) with C21S, S81C, S225C, Y257A, S278C

SULT2B1a = target: T4, SULT2B1a (Homo sapiens, UniProt O00204); assay: Initial-rate 1-HP sulfonation inhibition; type: biochemical
T4 sequence (O00204 1-350 isoform O00204-2): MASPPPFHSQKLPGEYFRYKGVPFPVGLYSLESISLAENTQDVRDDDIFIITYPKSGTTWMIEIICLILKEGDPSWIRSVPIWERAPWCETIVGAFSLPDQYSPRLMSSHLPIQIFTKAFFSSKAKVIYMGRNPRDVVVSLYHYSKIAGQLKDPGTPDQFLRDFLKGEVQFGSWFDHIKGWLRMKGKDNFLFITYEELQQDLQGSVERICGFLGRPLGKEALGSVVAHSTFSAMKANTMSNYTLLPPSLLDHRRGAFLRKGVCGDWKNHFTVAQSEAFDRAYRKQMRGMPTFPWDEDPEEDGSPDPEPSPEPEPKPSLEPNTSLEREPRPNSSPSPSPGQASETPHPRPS

SULT2B1b S347D = target: T5, SULT2B1b S347D (Homo sapiens, UniProt O00204, S347D); assay: Equilibrium binding via intrinsic fluorescence; settings: for Kd: Kd Quc
T5 sequence (O00204 1-365 S347D): T1 sequence (O00204 1-365 S21C/C81S/C225S/C278S/S347D) with C21S, S81C, S225C, S278C
In short: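 Intrinsic fluorescence titrations of purified His/GST/MBP-tag-cleaved enzyme, excitation 290 nm, in KPO4 (50 mM), pH 7.5, 25 ± 2 °C. […] Triplicate averaged data were fit to a single-site-per-monomer model.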

## O=c1c(O)c(-c2ccc(O)c(O)c2)oc2cc(O)cc(O)c12 [quercetin]
[1]
  Ki: 330 nM
SULT2B1b, S347D, W13A
  Ki: 7500 nM
SULT2B1b, S347D, Y257A
  Ki: 1600 nM
SULT2B1a; concentrations as high as 10 μM
  inhibition by quercetin: does not detectably inhibit
SULT2B1a; up to 100 μM quercetin
  inhibition by quercetin: No inhibition was detected
SULT2B1b S347D; enzyme form E (no PAP)
  Kd: 5300 nM
SULT2B1b S347D; enzyme form E•PAP (PAP 30 μM)
  Kd: 350 nM
SULT2B1b S347D; saturation with PAPS
  increase of quercetin affinity: 15 fold
